This note sets out measurements from ChEMBL document CHEMBL1129607, “Paracyclophanes: a novel class of water-soluble inhibitors of HIV proteinase” (J Med Chem, 1996).

In brackets after ≈: the same amount, converted by molar mass. Some results are limits rather than exact numbers.

What is called IC50 is the midpoint of a concentration-inhibition curve. Read a high IC50 as lower potency. In general, Ki refers to a measure of affinity in units of concentration, obtained from inhibition or displacement. Read a low Ki as a stronger hold on the target. The AUC is the area under the concentration-time curve, a measure of exposure. A high value points to more exposure. As usually defined, the solubility is how much of the substance goes into solution per volume. Lower therefore signals little dissolved substance.

The test system of data set [1] is Human immunodeficiency virus 1. In words: Antiviral activity against HIV-1 IIIB induced cytopathic effect in de novo infected MT-4 cells. The class given is functional, organism-based. The following applies: Human immunodeficiency virus 1, MT4. A digest of the protocol:
(§1)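 MT4 cells were infected de novo with HIV-1 IIIB or HIV-2 EHO, and compound was added after adsorption. Mock-infected cells were run in parallel. After 5 days, viability was read spectrophotometrically by in situ MTT reduction.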
In general terms: Damage to the host cells serves as the signal in cytopathic effect assays.

In data set [2] the target is T1, Human immunodeficiency virus type 1 protease (Human immunodeficiency virus 1, UniProt Q72874). In words: Inhibition of HIV-1 proteinase was assayed in infected MT-4 cells. Type of data set: cell-based, MT4.
Data set [3] in a line: Inhibitory concentration against HIV-2 strain MS infected T4 lymphocytes. The class given is functional, cell-based. In a few lines:
(§2)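 T4-lymphocytes were purified from healthy donor human […] and stimulated with PHA. Cells were infected with HIV-1 IIIB or HIV-2 MS and kept in IL-2 medium. Compound was added after stimulation and virus adsorption. Every 3-4 days, half the supernatant was replaced with fresh IL-2 medium containing compound.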

Data set [4] deals with Cathepsin D (Homo sapiens, UniProt P07339). Description: The compound was tested for inhibition of Human Cathepsin D.
Data set [5] can be described thus: Area Under Curve was measured by ploting the graph between concentration verses time. Type of data set: ADME. A digest of the protocol:
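Female Balb/c mice (n = 2 per time point) were fasted 24 h before and throughout the study, with water ad libitum. Compound was given by oral gavage at 125 mg/kg in a microemulsion formulation. Plasma levels were measured by solid-phase extraction and HPLC.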

Data set [6] deals with MT4. In words: Antiviral activity for inhibition of HIV-2 proteinase was assayed in infected MT-4 cells. Type of data set: functional, cell-based. The following applies: Homo sapiens.
Data set [7] in a line: Inhibitory concentration against HIV-1 strain IIIB infected T4 lymphocytes. The class given is functional, cell-based. In a few lines:
as §2

Data set [8] is described as follows: Aqueous solubility in phosphate buffer of pH 7.4.
The target in data set [9] is T1, Human immunodeficiency virus type 1 protease. In words: Compound was tested for inhibition of HIV-1 protease was assayed in infected MT-4 cells. The class given is cell-based, MT4.
The test system of data set [10] is MT4. Description: Antiviral activity against HIV-2 induced cytopathic effect in de novo infected MT-4 cells. The class given is functional, cell-based. The following applies: Homo sapiens. In a few lines:
as §1

Sequence of Cathepsin D (P07339 65-162 limits assumed): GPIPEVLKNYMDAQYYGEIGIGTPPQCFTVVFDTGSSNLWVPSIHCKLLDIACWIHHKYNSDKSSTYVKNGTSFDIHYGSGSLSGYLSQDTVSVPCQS
Sequence of Cathepsin D (P07339 169-412 limits assumed): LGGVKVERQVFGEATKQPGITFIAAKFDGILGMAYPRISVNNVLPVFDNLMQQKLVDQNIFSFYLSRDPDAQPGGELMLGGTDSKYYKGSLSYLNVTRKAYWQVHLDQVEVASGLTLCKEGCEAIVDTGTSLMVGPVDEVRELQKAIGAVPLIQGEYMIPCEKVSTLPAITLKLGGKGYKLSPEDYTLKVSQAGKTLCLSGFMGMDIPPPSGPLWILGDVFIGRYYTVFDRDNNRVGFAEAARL

Turning to `CC(C)[C@H](NC(=O)OCc1ccccc1)C(=O)N[C@@H](Cc1ccccc1)[C@@H](O)[C@H]1NCc2ccc(cc2)OCCOCCOCCOCCNC(=O)[C@H](C(C)C)NC1=O`, inhibition in data set [1] was half-maximal at 52 nM (IC50).
As to `CC(C)[C@H](NC(=O)OCc1ccccc1)C(=O)N[C@@H](Cc1ccccc1)[C@@H](O)[C@H]1NCc2cccc(c2)OCCOCCOCCNC(=O)[C@H](C(C)C)NC1=O`, half-maximal inhibition in data set [1] (IC50) was put at 211 nM. In data set [2], affinity was put at a Ki of 7.7 nM.
With `CC(C)[C@@H]1NC(=O)[C@@H]([C@H](O)[C@H](Cc2ccccc2)NC(=O)OC(C)(C)C)NCc2ccc(cc2)OCCOCCOCCOCCNC1=O`, the IC50 in data set [1] was 1170 nM. Also, the inhibition constant (Ki) in data set [2] worked out at 23.2 nM.
In turn, `CC(C)[C@@H]1NC(=O)[C@@H]([C@H](O)[C@H](Cc2ccccc2)NC(=O)OC(C)(C)C)NCc2ccc(cc2)OCCOCCNC1=O` displayed an IC50 in data set [1] of 450 nM. The Ki in data set [2] is 14 nM.
For the molecule `CC(C)[C@H](NC(=O)OCc1ccccc1)C(=O)N[C@@H](Cc1ccccc1)[C@@H](O)[C@H]1NCc2ccc(cc2)OCCCCNC(=O)[C@H](C(C)C)NC1=O`, in data set [1], 27 nM corresponded to half-maximal inhibition (IC50).
Same read-out and setting: the figure for `CC(C)[C@@H]1NC(=O)[C@@H]([C@H](O)[C@H](Cc2ccccc2)NC(=O)O[C@H]2CCOC2)NCc2ccc(cc2)OCCOCCOCCNC1=O` is 198 nM.
In the case of `CC(C)[C@H](NC(=O)OCc1ccccc1)C(=O)N[C@@H](Cc1ccccc1)[C@@H](O)[C@H]1NCc2ccc(cc2)OCCOCCOCCNC(=O)[C@H](C(C)C)NC1=O`, the IC50 is 17 nM in data set [3]; more than 10 µM in data set [4]; 16 nM in data set [1]; 37 nM in [6]; 3.1 nM in data set [7]. In [5], this molecule showed an AUC of less than 0.4 µM·h. In data set [2], this molecule gave a Ki of 6.9 nM.
Molecule `CC(C)[C@@H]1NC(=O)[C@@H]([C@H](O)[C@H](Cc2ccccc2)NC(=O)OC(C)(C)C)NCc2cccc(c2)OCCOCCOCCNC1=O` displayed an IC50 in data set [1] of 3000 nM. In addition, the inhibition constant Ki in data set [2] turned out to be 208 nM.
As to `CC(C)[C@@H]1NC(=O)[C@@H]([C@H](O)[C@H](Cc2ccccc2)NC(=O)[C@@H](NC(=O)OCc2ccccc2)C(C)(C)C)NCc2ccc(cc2)OCCOCCNC1=O`, the IC50 in [4] is more than 10 µM; in data set [1], 15 nM. In data set [5], this molecule gave an AUC of 4.7 µM·h. Moreover, in [2], the Ki is 8 nM.
For `COc1ccc(CN[C@@H](C(=O)N[C@H](C(=O)NCc2nc3ccccc3[nH]2)C(C)C)[C@H](O)[C@H](Cc2ccccc2)NC(=O)[C@@H](NC(=O)OCc2ccccc2)C(C)C)cc1`, the solubility in data set [8] is less than 10 µM. The molecule also came in with an area under the curve (AUC) in [5] of less than 0.4 µM·h. This molecule also displayed an IC50 in data set [1] of 29 nM.
`CC(C)[C@@H]1NC(=O)[C@@H]([C@H](O)[C@H](Cc2ccccc2)NC(=O)O[C@H]2CCOC2)NCc2ccc(cc2)OCCOCCNC1=O`: the IC50 in [1] turned out to be 157 nM. Further, in data set [2], the Ki was determined as 8.2 nM.
Turning to `CC(C)[C@H](NC(=O)OCc1ccccc1)C(=O)N[C@@H](Cc1ccccc1)[C@@H](O)[C@H]1NCc2ccc(cc2)OCCOCCNC(=O)[C@H](C(C)C)NC1=O`, the IC50 in data set [4] is more than 10 µM; in [1], 21 nM. The affinity in [2] corresponds to a Ki of 7.9 nM.
`CC(C)[C@@H]1NC(=O)[C@@H]([C@H](O)[C@H](Cc2ccccc2)NC(=O)OC(C)(C)C)NCc2ccc(cc2)OCCOCCOCCNC1=O`: in data set [1], the IC50 was 169 nM.
In [1], `CC(C)[C@H](NC(=O)OCc1ccccc1)C(=O)N[C@@H](Cc1ccccc1)[C@@H](O)[C@H]1NCc2cccc(c2)OCCOCCNC(=O)[C@H](C(C)C)NC1=O` showed a concentration for half-maximal inhibition (IC50) of 60 nM.
Still for that read-out and setting: the figure for `CC(C)[C@@H]1NC(=O)[C@@H]([C@H](O)[C@H](Cc2ccccc2)NC(=O)OC(C)(C)C)NCc2cccc(c2)OCCOCCNC1=O` is 935 nM.
In the case of `CC(C)[C@@H]1NC(=O)[C@@H]([C@H](O)[C@H](Cc2ccccc2)NC(=O)[C@@H](NC(=O)CSc2nncn2C)C(C)(C)C)NCc2ccc(cc2)OCCOCCNC1=O`, the solubility in [8] stood at 1710 µM (≈ 1310 µg/mL). The same molecule displayed an IC50 in data set [1] of more than 3000 nM. The affinity in [2], expressed as Ki, was 11.1 nM.
Molecule `COc1ccc(CN[C@@H](C(=O)N[C@@H]2c3ccccc3C[C@H]2O)[C@H](O)[C@H](Cc2ccccc2)NC(=O)[C@@H](NC(=O)OCc2ccccc2)C(C)C)cc1` displayed a solubility in [8] of less than 10 µM. The figures for the IC50 in data set [4], in data set [1] and in data set [10] were more than 10 µM, 242 nM and 843 nM, respectively. Besides, the exposure (AUC) in data set [5] was 82.5 µM·h. In data set [9], this molecule gave a Ki of 9.5 nM.
On to `CC(C)[C@@H]1NC(=O)[C@@H]([C@H](O)[C@H](Cc2ccccc2)NC(=O)OC(C)(C)C)NCc2ccc(cc2)OCCCCNC1=O`, for which, in data set [9], the inhibition constant Ki came out at 17 nM. The IC50 in [1] came out at 1810 nM.
With `CC(C)[C@@H]1NC(=O)[C@@H]([C@H](O)[C@H](Cc2ccccc2)NC(=O)OC(C)(C)C)NCc2cccc(c2)OCCCCNC1=O`, half-maximal inhibition in data set [1] (IC50) required 335 nM.
In [1], `CC(C)[C@H](NC(=O)OCc1ccccc1)C(=O)N[C@@H](Cc1ccccc1)[C@@H](O)[C@H]1NCc2cccc(c2)OCCCCNC(=O)[C@H](C(C)C)NC1=O` registered an IC50 of 29 nM.
